Experimental data: ChEMBL document CHEMBL3112415, “Novel hybrid selenosulfonamides as potent antileishmanial agents” (Eur J Med Chem, 2014)

Experiments:
[1] = Selectivity index, ratio of IC50 for human THP1 cells to IC50 for axenic amastigote stage of Leishmania infantum; assay type: toxicity, cell-based, THP-1; conditions: read-out: Ratio IC50
How it was run: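 SI computed as THP-1 IC50 (24 h PI-exclusion flow cytometry) divided by IC50 against L. infantum amastigotes.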

THP-1 = experiment: Cytotoxicity against human THP1 cells after 24 hrs by propidium iodide staining-based flow cytometric analysis; assay type: cell-based; conditions: THP-1, 24 h
How it was run: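 THP-1 cells grown in RPMI-1640 with 10% heat-inactivated FCS, 1 mM HEPES, 2 mM glutamine, 1 mM pyruvate, pH 7.2, 37 °C, 5% CO2; treated in log phase at 4 × 10⁵ cells/mL for 24 h at 37 °C, 5% CO2. Viability by flow cytometry with propidium iodide exclusion; IC50 reported.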

Leishmania infantum [2] = experiment: Leishmanicidal activity against axenic amastigote stage of Leishmania infantum after 24 hrs by propidium iodide staining-based flow cytometric analysis; assay type: functional, organism-based
How it was run: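 Axenic amastigotes maintained at pH 5.4, 37 °C in medium with citric acid, sodium bicarbonate, MES, hemin and gentamicin; miltefosine and edelfosine as standards; at least three independent experiments; IC50 values.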

Leishmania infantum [3] = experiment: Leishmanicidal activity against amastigote stage of Leishmania infantum expressing GFP infected in human THP1 cells after 48 hrs by flow cytometric analysis; assay type: functional, organism-based; conditions: THP-1, 48 h
How it was run: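 THP-1 cells seeded at 120.000 cells/mL, differentiated to macrophages for 24 h with 10 ng/mL PMA in RPMI-1640, then infected with 1.2 × 10⁶ eGFP-expressing amastigotes per well; free parasites removed after 4 h. After 48 h drug treatment, cells washed with PBS, detached with TrypLE, and infection rate read by flow cytometry.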

O=S(=O)(Nc1ccc([Se][Se]c2ccc(NS(=O)(=O)c3ccc(Cl)cc3)cc2)cc1)c1ccc(Cl)cc1
selectivity ratio [1]: > 7 | IC50 (THP-1): > 25 µM | IC50 (Leishmania infantum [2]): 3.63 µM

O=S(=O)(Nc1ccc([Se][Se]c2ccc(NS(=O)(=O)c3ccc(Br)cc3)cc2)cc1)c1ccc(Br)cc1
selectivity ratio [1]: 2 | IC50 (THP-1): 5.2 µM | IC50 (Leishmania infantum [2]): 2.8 µM

O=[N+]([O-])c1ccc(S(=O)(=O)Nc2ccc([Se][Se]c3ccc(NS(=O)(=O)c4ccc([N+](=O)[O-])cc4)cc3)cc2)cc1
selectivity ratio [1]: 4.6 | IC50 (THP-1): 17.1 µM | IC50 (Leishmania infantum [2]): 3.74 µM

O=S(=O)(Nc1ccc([Se][Se]c2ccc(NS(=O)(=O)c3cccc4cccnc34)cc2)cc1)c1cccc2cccnc12
IC50 (Leishmania infantum [3]): 6.2 µM | selectivity ratio [1]: > 30 | IC50 (THP-1): > 25 µM | IC50 (Leishmania infantum [2]): 0.83 µM

O=S(=O)(Nc1ccc([Se][Se]c2ccc(NS(=O)(=O)c3ccccc3F)cc2)cc1)c1ccccc1F
selectivity ratio [1]: 10.7 | IC50 (THP-1): 17.8 µM | IC50 (Leishmania infantum [2]): 1.66 µM

O=S(=O)(Nc1ccc([Se][Se]c2ccc(NS(=O)(=O)c3ccc(F)cc3)cc2)cc1)c1ccc(F)cc1
IC50 (Leishmania infantum [3]): 2.8 µM | selectivity ratio [1]: > 17 | IC50 (THP-1): > 25 µM | IC50 (Leishmania infantum [2]): 1.47 µM

O=S(=O)(Nc1ccc([Se][Se]c2ccc(NS(=O)(=O)c3cccs3)cc2)cc1)c1cccs1
selectivity ratio [1]: 5.6 | IC50 (THP-1): 8.6 µM | IC50 (Leishmania infantum [2]): 1.54 µM

COc1ccc(S(=O)(=O)Nc2ccc([Se][Se]c3ccc(NS(=O)(=O)c4ccc(OC)cc4)cc3)cc2)cc1
selectivity ratio [1]: 14 | IC50 (THP-1): 18.1 µM | IC50 (Leishmania infantum [2]): 1.3 µM

O=S(=O)(Nc1ccc([Se][Se]c2ccc(NS(=O)(=O)c3ccc(-c4ccccc4)cc3)cc2)cc1)c1ccc(-c2ccccc2)cc1
selectivity ratio [1]: > 2 | IC50 (THP-1): > 25 µM | IC50 (Leishmania infantum [2]): 13.8 µM

CCCCCCCCCCCCCCCCOP(=O)([O-])OCC[N+](C)(C)C [MILTEFOSINE]
selectivity ratio [1]: 7

N#Cc1ccc(S(=O)(=O)Nc2ccc([Se][Se]c3ccc(NS(=O)(=O)c4ccc(C#N)cc4)cc3)cc2)cc1
selectivity ratio [1]: 2 | IC50 (THP-1): 3.6 µM | IC50 (Leishmania infantum [2]): 1.76 µM

O=S(=O)(Nc1ccc([Se][Se]c2ccc(NS(=O)(=O)c3ccccc3)cc2)cc1)c1ccccc1
selectivity ratio [1]: 7.3 | IC50 (THP-1): 11.9 µM | IC50 (Leishmania infantum [2]): 1.64 µM

O=S(=O)(Nc1ccc([Se][Se]c2ccc(NS(=O)(=O)c3ccccc3Cl)cc2)cc1)c1ccccc1Cl
selectivity ratio [1]: 15 | IC50 (THP-1): 17.4 µM | IC50 (Leishmania infantum [2]): 1.17 µM

O=S(=O)(Nc1ccc([Se][Se]c2ccc(NS(=O)(=O)c3ccc4ccccc4c3)cc2)cc1)c1ccc2ccccc2c1
selectivity ratio [1]: > 4.4 | IC50 (THP-1): > 25 µM | IC50 (Leishmania infantum [2]): 5.65 µM

O=S(=O)(Nc1ccc([Se][Se]c2ccc(NS(=O)(=O)c3ccc(C(F)(F)F)cc3)cc2)cc1)c1ccc(C(F)(F)F)cc1
selectivity ratio [1]: 9.5 | IC50 (THP-1): 19.1 µM | IC50 (Leishmania infantum [2]): 2.01 µM

CCCCCCCCCCCCCCCCCCOCC(COP(=O)([O-])OCC[N+](C)(C)C)OC (stereo not given) [EDELFOSINE]
IC50 (Leishmania infantum [3]): 3.1 µM | selectivity ratio [1]: 6 | IC50 (THP-1): 4.9 µM

Cn1ccnc1S(=O)(=O)Nc1ccc([Se][Se]c2ccc(NS(=O)(=O)c3nccn3C)cc2)cc1
selectivity ratio [1]: 4 | IC50 (THP-1): 4.4 µM | IC50 (Leishmania infantum [2]): 1.05 µM

Cc1ccc(S(=O)(=O)Nc2ccc([Se][Se]c3ccc(NS(=O)(=O)c4ccc(C)cc4)cc3)cc2)cc1
IC50 (Leishmania infantum [3]): 4.1 µM | selectivity ratio [1]: > 18 | IC50 (THP-1): > 25 µM | IC50 (Leishmania infantum [2]): 1.4 µM
